How the values were obtained:
[1] = Pharmacokinetic analysis, plasma and tissue concentration; format: in vivo, CD1 mice; conditions: CD1, mouse, 1 mg/kg
KP-4 transplanted tumor = test: KP-4 xenograft, 6 days of treatment followed by 3 days off-drug; format: in vivo, BALB/c Nude mice; conditions: compared with vehicle group
MCL-1 = MCL-1 protein in KP-4 transplanted tumor homogenate; format: in vivo, BALB/c Nude mice; conditions: KP-4 xenograft, BS-HH-002 5.4 mg/kg, versus vehicle group
Summary of the method: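 The model was KP-4 subcutaneous xenografts in BALB/c Nude mice. Tumors from at least five mice in each of the vehicle, gemcitabine and test compound (5.4 mg/kg) groups were analysed. MCL-1 and BCL-XL protein levels were measured by Western blot with β-actin or β-Tubulin as internal reference.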

TIP30/CC3 = test: Immunofluorescence of TIP30/CC3 in KP-4 tumor sections; format: in vivo, BALB/c Nude mice; conditions: BS-HH-002 at 3.0 mg/kg, p = 0.004, p = 0.461

Question: Which concentration at 2 h ([1]; bone marrow, po) does the source give for `COC(=O)C[C@](O)(CCCC(C)(C)O)C(=O)O[C@@H]1C(OC)=C[C@]23CCCN2CCc2cc4c(cc2[C@H]13)OCO4` [HHT, homoharringtonine] here?
Answer: 669 ng/mL

Question: And the concentration at 8 h ([1]; bone marrow, po)?
Answer: 48.6 ng/mL

Question: What about the concentration at 0.5 h ([1]; bone marrow, sc) of the same compound?
Answer: 141 ng/mL

Question: What about the concentration at 2 h ([1]; bone marrow, sc) of the same compound?
Answer: 412 ng/mL

Question: What about the concentration at 8 h ([1]; bone marrow, sc) of the same compound?
Answer: 43.5 ng/mL

Question: And the concentration at 0.5 h ([1]; brain, sc)?
Answer: 11 ng/mL

Question: And the concentration at 2 h ([1]; brain, sc)?
Answer: 6.37 ng/mL

Question: What about the concentration at 8 h ([1]; brain, sc) of the same compound?
Answer: 4.97 ng/mL

Question: What about the concentration at 0.5 h ([1]; esophagus, po) of the same compound?
Answer: 607 ng/mL

Question: What about the concentration at 0.5 h ([1]; esophagus, sc) of the same compound?
Answer: 138 ng/mL

Question: And the concentration at 2 h ([1]; esophagus, sc)?
Answer: 185 ng/mL

Question: And the concentration at 8 h ([1]; esophagus, sc)?
Answer: 52.6 ng/mL

Question: And the concentration at 0.5 h ([1]; heart, po)?
Answer: 125 ng/mL

Question: What about the concentration at 2 h ([1]; heart, po) of the same compound?
Answer: 321 ng/mL

Question: What about the concentration at 8 h ([1]; heart, po) of the same compound?
Answer: 156 ng/mL

Question: What about the concentration at 0.5 h ([1]; heart, sc) of the same compound?
Answer: 541 ng/mL

Question: And the concentration at 2 h ([1]; heart, sc)?
Answer: 254 ng/mL

Question: What about the concentration at 8 h ([1]; heart, sc) of the same compound?
Answer: 115 ng/mL

Question: And the concentration at 0.5 h ([1]; kidney, po)?
Answer: 25.4 ng/mL

Question: What about the concentration at 2 h ([1]; kidney, po) of the same compound?
Answer: 117 ng/mL

Question: What about the concentration at 8 h ([1]; kidney, po) of the same compound?
Answer: 33.5 ng/mL

Question: And the concentration at 0.5 h ([1]; kidney, sc)?
Answer: 2010 ng/mL

Question: And the concentration at 2 h ([1]; kidney, sc)?
Answer: 796 ng/mL

Question: And the concentration at 8 h ([1]; kidney, sc)?
Answer: 95.6 ng/mL

Question: And the concentration at 24 h ([1]; kidney, sc)?
Answer: 5.04 ng/mL

Question: And the concentration at 0.5 h ([1]; large intestine, po)?
Answer: 105 ng/mL

Question: What about the concentration at 2 h ([1]; large intestine, po) of the same compound?
Answer: 528 ng/mL

Question: And the concentration at 8 h ([1]; large intestine, po)?
Answer: 689 ng/mL

Question: What about the concentration at 0.5 h ([1]; large intestine, sc) of the same compound?
Answer: 1030 ng/mL

Question: What about the concentration at 2 h ([1]; large intestine, sc) of the same compound?
Answer: 807 ng/mL

Question: And the concentration at 8 h ([1]; large intestine, sc)?
Answer: 502 ng/mL

Question: What about the concentration at 24 h ([1]; large intestine, sc) of the same compound?
Answer: 35.4 ng/mL

Question: What about the concentration at 0.5 h ([1]; liver, po) of the same compound?
Answer: 184 ng/mL

Question: And the concentration at 2 h ([1]; liver, po)?
Answer: 296 ng/mL

Question: And the concentration at 8 h ([1]; liver, po)?
Answer: 173 ng/mL

Question: And the concentration at 0.5 h ([1]; liver, sc)?
Answer: 983 ng/mL

Question: And the concentration at 2 h ([1]; liver, sc)?
Answer: 615 ng/mL

Question: What about the concentration at 8 h ([1]; liver, sc) of the same compound?
Answer: 80.2 ng/mL

Question: What about the concentration at 24 h ([1]; liver, sc) of the same compound?
Answer: 4.53 ng/mL

Question: And the concentration at 0.5 h ([1]; lung, po)?
Answer: 135 ng/mL

Question: And the concentration at 2 h ([1]; lung, po)?
Answer: 807 ng/mL

Question: What about the concentration at 8 h ([1]; lung, po) of the same compound?
Answer: 73.6 ng/mL

Question: What about the concentration at 0.5 h ([1]; lung, sc) of the same compound?
Answer: 693 ng/mL

Question: What about the concentration at 2 h ([1]; lung, sc) of the same compound?
Answer: 287 ng/mL

Question: What about the concentration at 8 h ([1]; lung, sc) of the same compound?
Answer: 62.5 ng/mL

Question: What about the concentration at 24 h ([1]; lung, sc) of the same compound?
Answer: 5.8 ng/mL

Question: What about the concentration at 0.5 h ([1]; pancreas, po) of the same compound?
Answer: 85.8 ng/mL

Question: And the concentration at 2 h ([1]; pancreas, po)?
Answer: 228 ng/mL

Question: And the concentration at 8 h ([1]; pancreas, po)?
Answer: 211 ng/mL

Question: And the concentration at 24 h ([1]; pancreas, po)?
Answer: 4.86 ng/mL

Question: And the concentration at 0.5 h ([1]; pancreas, sc)?
Answer: 753 ng/mL

Question: And the concentration at 2 h ([1]; pancreas, sc)?
Answer: 512 ng/mL

Question: And the concentration at 8 h ([1]; pancreas, sc)?
Answer: 215 ng/mL

Question: What about the concentration at 24 h ([1]; pancreas, sc) of the same compound?
Answer: 5.62 ng/mL

Question: What about the concentration at 0.5 h ([1]; plasma, po) of the same compound?
Answer: 14.8 ng/mL

Question: What about the concentration at 2 h ([1]; plasma, po) of the same compound?
Answer: 47.7 ng/mL

Question: And the concentration at 8 h ([1]; plasma, po)?
Answer: 13.7 ng/mL

Question: And the concentration at 0.5 h ([1]; plasma, sc)?
Answer: 166 ng/mL

Question: And the concentration at 2 h ([1]; plasma, sc)?
Answer: 48.9 ng/mL

Question: And the concentration at 8 h ([1]; plasma, sc)?
Answer: 11.1 ng/mL

Question: What about the concentration at 24 h ([1]; plasma, sc) of the same compound?
Answer: 0.929 ng/mL

Question: And the concentration at 0.5 h ([1]; spleen, po)?
Answer: 184 ng/mL

Question: And the concentration at 2 h ([1]; spleen, po)?
Answer: 742 ng/mL

Question: And the concentration at 8 h ([1]; spleen, po)?
Answer: 225 ng/mL

Question: And the concentration at 0.5 h ([1]; spleen, sc)?
Answer: 1990 ng/mL

Question: And the concentration at 2 h ([1]; spleen, sc)?
Answer: 1290 ng/mL

Question: What about the concentration at 8 h ([1]; spleen, sc) of the same compound?
Answer: 282 ng/mL

Question: And the concentration at 24 h ([1]; spleen, sc)?
Answer: 16.5 ng/mL

Question: And the concentration at 0.5 h ([1]; stomach, po)?
Answer: 1360 ng/mL

Question: What about the concentration at 2 h ([1]; stomach, po) of the same compound?
Answer: 806 ng/mL

Question: And the concentration at 8 h ([1]; stomach, po)?
Answer: 870 ng/mL

Question: And the concentration at 0.5 h ([1]; stomach, sc)?
Answer: 999 ng/mL

Question: What about the concentration at 2 h ([1]; stomach, sc) of the same compound?
Answer: 587 ng/mL

Question: And the concentration at 8 h ([1]; stomach, sc)?
Answer: 128 ng/mL

Question: What about the concentration at 24 h ([1]; stomach, sc) of the same compound?
Answer: 9.84 ng/mL

Question: For `Nc1ccn([C@@H]2O[C@H](CO)[C@@H](O)C2(F)F)c(=O)n1` [gemcitabine, Gemcitabine], which tumor volume (KP-4 transplanted tumor) is on record?
Answer: decreased significantly

Question: And the “MCL-1 protein level in tumor cells” value (MCL-1)?
Answer: no significant difference

Question: And the CC3 protein expression (TIP30/CC3)?
Answer: significantly increased
